SR-BI HDL uptake: mouse SR-BI HDL lipid transfer inhibition; Q61009; ldlA[mSR-BI] CHO cells, DiI-HDL uptake fluorescence, 3 h; inhibition, % at 12.5 µM; hit rate 0.96% among 320,000;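 active means mean replicate inhibition of at least 70% and a set share of replicates each scoring 70 or more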;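 further: 0% = median of neutral control wells and 100% = median of positive control wells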
Target sequence (Q61009 whole entry, looked up): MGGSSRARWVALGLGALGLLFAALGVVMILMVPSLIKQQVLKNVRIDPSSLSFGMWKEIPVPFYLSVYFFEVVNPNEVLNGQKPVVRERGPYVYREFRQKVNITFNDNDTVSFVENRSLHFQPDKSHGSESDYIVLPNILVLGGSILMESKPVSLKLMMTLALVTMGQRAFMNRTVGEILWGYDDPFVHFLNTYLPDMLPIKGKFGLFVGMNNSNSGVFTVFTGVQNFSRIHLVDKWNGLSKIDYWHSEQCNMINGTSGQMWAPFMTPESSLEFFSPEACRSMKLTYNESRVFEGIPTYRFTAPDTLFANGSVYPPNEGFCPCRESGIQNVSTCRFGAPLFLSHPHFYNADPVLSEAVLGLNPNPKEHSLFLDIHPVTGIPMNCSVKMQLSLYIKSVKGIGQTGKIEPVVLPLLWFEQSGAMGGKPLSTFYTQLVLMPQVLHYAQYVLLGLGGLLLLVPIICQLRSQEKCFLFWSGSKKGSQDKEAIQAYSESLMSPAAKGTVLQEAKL
SR-BI uptake up: activators of SR-BI mediated HDL lipid uptake | CHO ldlA[mSR-BI] cells, DiI-HDL uptake fluorescence, 3 h; 100 = double the neutral-control signal | activation, % at 12.5 µM | hit rate 0.096% among 320,000;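 active means mean replicate activation of at least 60% and every replicate at or above 60%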;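 further: 0% = median plate neutral-control signal and 100% = twice that signal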
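system = CHO ldlA[mSR-BI] cells, LDL receptor-null, SR-BI overexpressing | medium = Ham's F12 with 0.5% BSA, HEPES 25 mM, pH 7.4 | probe or stimulus = DiI-HDL 10 µg/mL | compound dosing = single-point compound dose | incubation = compound exposure 3 h, 37 °C | technique = DiI fluorescence, bottom read | read-out = cell-associated DiI fluorescence as measure of HDL uptake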
TAG inh: reduces triacylglycerol accumulation in H9c2 cells; Nile Red lipid (TAG) fluorescence; cells loaded with 200 µM oleic acid; inhibition, % at 12.5 µM; hit rate 0.66% among 230,000;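 active means pattern-corrected inhibition of lipid staining of at least 50% with the nuclear-stain viability signal not falling by more than 50%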;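 further: 0% = DMSO wells and 100% = triacsin C control wells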
SMARCA2 activ: activators of SMARCA2 function | AID 652017 | MG213 cells, MMTV-luciferase reporter, dexamethasone, overnight | hit rate 1% among 370,000 | activation, % at 9.1 µM; in the data active means activation above about 7.8%;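 further: 0% = vehicle wells and 100% = reference activator wells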
Vif inh: HIV Vif inhibition; HEK293T cells, Vif self-association by quenched fluorescence, imaging, 24 h; inhibition, % at 7.49 µM; hit rate 0.35% among 340,000; in the data active means inhibition above about 50%, passing the limit was not always enough
* hit, by the source's call; . = not tested or not shown. In the library only some 2.5% were active in any assay of this set; here they are far more common.

SMILES	SR-BI HDL uptake	SR-BI uptake up	TAG inh	SMARCA2 activ	Vif inh
CCN1/C(=C\C(=S)Nc2ccccc2)Sc2ccccc21	81*	-81	-64	-4	-19
O=[N+]([O-])c1ccc(NC(c2ccccc2)c2ccc3cccnc3c2O)cc1 (stereo unspecified)	80*	-80	32	-4	9
CC1CCCC(C)N1C(=O)CSc1nnc(NC(=O)c2cccs2)s1 (stereo unspecified)	-20	20	17	-1	109*
Cc1cc(-c2n[nH]c(=S)n2N=Cc2cc(Br)ccc2F)n[nH]1	.	.	.	1	.
CCCCCCCCNS(=O)(=O)CC1NCc2ccc(C)cc21 (stereo unspecified)	.	.	.	0	.
COc1ccccc1N(C)S(=O)(=O)c1ccc(Cl)c(C(=O)NNC(=O)c2ccccc2O)c1	81*	-81	-7	-1	-4
CCn1c(O)c(/C=C2\C=Nc3ccccc32)sc1=Nc1ccccc1	80*	-80	.	2	-3
CNC(=O)c1c(Cl)cnn1-c1ccc(C)cc1	-11	11	0	2	-1
CCn1c(SCC(=O)Nc2cc(C)on2)nnc1-c1ccccc1	2	-2	-3	-1	-14
COC(=O)CC/C(O)=C1\C(=O)CC(C)(C)CC1=NCc1nc2ccccc2[nH]1	-5	5	-10	-3	77*
CCOc1[nH]n(-c2ccc(Cl)cc2)c(=O)c1C=Nc1ccc(Cl)cc1	75*	-75	25	-4	-4
CCOC(=O)NC(=O)/C(C#N)=C\Nc1sccc1C(=O)OC	9	-9	.	6	-2
C[C@@]12C(=O)Nc3cc(Cl)ccc3C(=O)N1[C@H]1c3cc(Br)ccc3OC[C@@H]1[C@@H]2c1ccccc1	-15	15	53*	2	0
COc1ccc(N2CCN(C(=O)CSc3nnc(-c4cccnc4)n3-c3ccccc3)CC2)cc1	-10	10	-3	1	2
Cc1c(N=Nc2c(-c3ccc([N+](=O)[O-])cc3)[nH]n(C(N)=S)c2=O)cccc1[N+](=O)[O-]	92*	-92	4	-4	11
CCS(=O)(=O)Nc1ccc2c(c1)C(=O)N(C)[C@@H]1CC[C@H](CC(=O)NCCCN3CCOCC3)O[C@H]1CO2	.	.	.	-4	.
CN(c1ccccc1)S(=O)(=O)c1cccc(C(=O)Nc2ccc(N3CCOCC3)cc2)c1	86*	-86	-1	-1	-20
O=C(Nc1ccc(Cl)c(Cl)c1)Nc1ccccc1O	78*	-78	.	7	9
O=C(COC(=O)c1ccccc1Br)NC1CCCC1	.	.	.	5	80*
CCCOC(=O)c1c(-c2ccc(OC)cc2)oc2ccc(-c3ccc(OC)nc3)cc12	73*	-73	-52	0	-1
CCOC(=O)c1sc2nc(C3CC3)cc(-c3ccc(F)cc3)c2c1N	77*	-77	30	-2	1
COCCCNc1nc2cc(OC)c(OC)cc2c2nc(-c3ccccc3)nn12	86*	-86	.	0	-15
COc1ccc(N2C(=O)c3[nH]nc(-c4ccccc4)c3C2c2ccc(Br)cc2)cc1 (stereo unspecified)	.	.	.	-4	.
CCN1CCN(c2cc(=O)n(-c3cc(Cl)ccc3C)c(=O)[nH]2)CC1	-14	14	.	-3	58*
Nc1[nH]c(C(=O)c2ccccc2)c(-c2cccc3ccccc23)c1C(=O)NCc1ccc(F)c(F)c1	.	.	.	-1	.
SMILES	SR-BI HDL uptake	SR-BI uptake up	TAG inh	SMARCA2 activ	Vif inh
O=C(COC(=O)Cn1[nH]c(=O)c2ccccc2c1=O)NNC(=O)c1ccc(Br)cc1	0	0	-5	-1	5
Cc1c(NC(=O)c2cnn3c(C(F)(F)F)cc(-c4ccco4)nc23)c(=O)n(-c2ccccc2)n1C	15	-15	.	0	7
CC(C)N=C(N)N=C(N)Nc1ccc(Cl)cc1	-7	7	11	-5	2
Cc1cc(C)n(Cc2ccc(C(=O)N/N=C/c3ccc(-c4ccc([N+](=O)[O-])cc4)o3)o2)n1	104*	-103	4	-3	23
CCCCCCCCN1C(=O)N2Cc3cc(F)ccc3C2CS1(=O)=O (stereo unspecified)	.	.	.	-5	.
O=C1CC(SC(=Nc2ccccc2)Nc2ccccc2)C(=O)N1c1ccc(Cl)cc1 (stereo unspecified)	71*	-71	.	0	-1

Screens deposited in PubChem BioAssay by several laboratories.
